Test results from article PMC4828974 (Cancer research, 2015).

Columns and labels:
[1] = tested on: WASF3 phosphorylation in MDA-MB-231 cells; details: inactivation of HSP90; cited from earlier work
WASF3 = WASF3 protein levels by western blot; assay type: cell-based; details: MDA-MB-231 cells cultured in serum
[2] = tested on: WASF3 phosphorylation in MDA-MB-231 cells; assay: WASF3 phosphorylation status; assay type: cell-based; details: for WASF3 phosphorylation levels: MDA-MB-231 cells in serum
Method in brief: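 MDA-MB-231 cells were treated with stapled peptides, the scrambled control peptide, or the HSP90 inhibitor 17-AAG for comparison. WASF3 was immunoprecipitated, with IgG IP as the negative control. Immunoblots were probed with the PY20 antibody for phosphorylation and with WASF3 antibody for total protein.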

[3] = tested on: breast and prostate cell lines; assay: Scratch wound; assay type: cell-based; details: scratch wound assay, compared with DMSO and scrambled peptide
KISS1 = KISS1 levels by western blot; assay type: cell-based; details: MDA-MB-231 cells, compared with scrambled peptides
CYFIP1 [4] = assay: CYFIP1 protein levels by western blot; assay type: cell-based; details: 24 hours treatment
[5] = tested on: breast and prostate cancer cells; assay: Transwell invasion assay; assay type: cell-based; details: for reduction of invasion potential: Transwell, 24 hours, 10 µM, compared with SCR peptides or DMSO; for dose dependence of suppression of cell invasion: high dose 10 µM versus low dose 2.5 µM
WASF3-CYFIP1 complex = WASF3-CYFIP1 complex (Homo sapiens, UniProt Q7L576); assay: Immunoprecipitation of WASF3, western blot for CYFIP1; assay type: cell-based; details: MDA-MB-231 cells treated with peptide, IP of WASF3
WASF3-CYFIP1 complex, sequence (Q7L576 whole entry): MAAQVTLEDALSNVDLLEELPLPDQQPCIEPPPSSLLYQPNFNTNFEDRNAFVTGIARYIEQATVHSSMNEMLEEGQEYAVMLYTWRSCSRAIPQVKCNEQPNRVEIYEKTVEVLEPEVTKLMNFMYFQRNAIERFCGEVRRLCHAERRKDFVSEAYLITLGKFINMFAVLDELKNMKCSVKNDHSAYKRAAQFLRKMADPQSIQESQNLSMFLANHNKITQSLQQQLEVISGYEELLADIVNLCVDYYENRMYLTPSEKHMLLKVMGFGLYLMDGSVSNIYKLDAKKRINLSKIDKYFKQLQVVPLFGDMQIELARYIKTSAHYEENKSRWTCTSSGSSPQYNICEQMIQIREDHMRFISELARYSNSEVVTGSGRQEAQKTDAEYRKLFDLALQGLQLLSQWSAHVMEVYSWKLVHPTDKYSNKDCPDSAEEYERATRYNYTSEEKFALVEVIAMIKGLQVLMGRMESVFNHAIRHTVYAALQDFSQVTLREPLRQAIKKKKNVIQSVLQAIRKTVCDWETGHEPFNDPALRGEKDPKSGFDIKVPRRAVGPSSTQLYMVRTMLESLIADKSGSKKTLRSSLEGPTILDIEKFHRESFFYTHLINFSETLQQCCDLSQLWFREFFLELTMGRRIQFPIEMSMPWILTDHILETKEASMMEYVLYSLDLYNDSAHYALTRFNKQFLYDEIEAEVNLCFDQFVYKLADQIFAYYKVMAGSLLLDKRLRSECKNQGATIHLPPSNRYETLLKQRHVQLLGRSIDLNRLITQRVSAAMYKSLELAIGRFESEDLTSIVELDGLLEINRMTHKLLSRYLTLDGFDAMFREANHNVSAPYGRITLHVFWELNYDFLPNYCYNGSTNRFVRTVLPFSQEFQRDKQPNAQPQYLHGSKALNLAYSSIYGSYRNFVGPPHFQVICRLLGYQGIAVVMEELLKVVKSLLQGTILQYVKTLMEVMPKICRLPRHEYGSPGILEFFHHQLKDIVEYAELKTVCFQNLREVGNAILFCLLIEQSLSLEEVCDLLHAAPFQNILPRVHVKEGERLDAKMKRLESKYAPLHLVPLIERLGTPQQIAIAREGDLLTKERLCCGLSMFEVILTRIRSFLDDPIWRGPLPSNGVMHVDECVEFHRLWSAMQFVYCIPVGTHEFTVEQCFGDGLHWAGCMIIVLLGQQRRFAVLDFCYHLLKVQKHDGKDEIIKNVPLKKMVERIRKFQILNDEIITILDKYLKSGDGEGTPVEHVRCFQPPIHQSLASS
WASF3-CYFIP1 complex, sequence (Q9Y2A7 whole entry partner): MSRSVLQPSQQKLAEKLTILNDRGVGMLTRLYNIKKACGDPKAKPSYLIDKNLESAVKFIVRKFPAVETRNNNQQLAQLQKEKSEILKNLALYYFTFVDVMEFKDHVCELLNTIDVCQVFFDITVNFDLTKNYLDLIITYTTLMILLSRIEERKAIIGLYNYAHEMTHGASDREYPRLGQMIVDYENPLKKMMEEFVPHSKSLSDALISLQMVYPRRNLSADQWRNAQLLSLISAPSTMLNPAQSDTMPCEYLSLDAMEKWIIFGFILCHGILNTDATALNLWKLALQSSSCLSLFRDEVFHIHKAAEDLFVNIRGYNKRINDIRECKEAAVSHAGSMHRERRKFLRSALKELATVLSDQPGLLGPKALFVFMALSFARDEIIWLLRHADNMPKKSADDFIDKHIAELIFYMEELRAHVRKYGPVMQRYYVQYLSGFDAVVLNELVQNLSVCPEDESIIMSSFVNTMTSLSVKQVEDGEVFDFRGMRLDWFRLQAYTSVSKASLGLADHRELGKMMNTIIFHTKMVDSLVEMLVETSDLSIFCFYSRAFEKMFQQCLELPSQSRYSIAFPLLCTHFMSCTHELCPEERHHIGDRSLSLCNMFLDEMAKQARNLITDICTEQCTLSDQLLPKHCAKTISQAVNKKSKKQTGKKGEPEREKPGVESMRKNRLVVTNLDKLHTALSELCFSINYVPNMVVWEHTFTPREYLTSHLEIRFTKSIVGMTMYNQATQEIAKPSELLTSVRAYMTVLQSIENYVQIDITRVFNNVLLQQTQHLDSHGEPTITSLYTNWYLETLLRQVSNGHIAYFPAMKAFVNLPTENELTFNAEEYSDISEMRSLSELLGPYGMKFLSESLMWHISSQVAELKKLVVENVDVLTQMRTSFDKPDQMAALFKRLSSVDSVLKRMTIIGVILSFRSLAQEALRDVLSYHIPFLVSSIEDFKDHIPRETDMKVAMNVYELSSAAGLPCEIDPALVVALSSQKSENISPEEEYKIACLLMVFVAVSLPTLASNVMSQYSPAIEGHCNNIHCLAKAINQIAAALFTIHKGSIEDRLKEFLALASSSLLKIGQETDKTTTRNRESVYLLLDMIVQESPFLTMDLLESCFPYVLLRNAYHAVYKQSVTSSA

[6] = molecular target: Rac1/2 binding to the WASF3 complex (Homo sapiens, UniProt Q7L576); assay: IP with WASF3 antibodies, western blot for Rac1/Rac2; assay type: cell-based; details: MDA-MB-231 cells
Rac1/2 binding to the WASF3 complex, sequence (Q7L576 whole entry): as the sequence (Q7L576 whole entry) above
Rac1/2 binding to the WASF3 complex, sequence (Q9Y2A7 whole entry partner): as the sequence (Q9Y2A7 whole entry partner) above
Method in brief: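 MDA-MB-231 cells were left untreated or treated with stapled test peptides or a scrambled control peptide. Lysates were immunoprecipitated with anti-WASF3 antibody, and the immunocomplex was western blotted for Rac1 and Rac2.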

CYFIP1 [7] = molecular target: CYFIP1 (Homo sapiens, UniProt Q7L576); assay: Avidin-biotin pull down with biotinylated stapled peptides, western blot; assay type: binding; details: 2.5 µM versus 10 µM biotinylated peptide, MDA-MB-231 cells
CYFIP1 (Homo sapiens, UniProt Q7L576), sequence (Q7L576 whole entry): as the sequence (Q7L576 whole entry) above
Method in brief: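 MDA-MB-231 cells exposed to biotin-labelled stapled test peptides at 2.5 or 10 µM, with biotinylated scrambled peptides as controls. Lysates incubated overnight at 4 °C with immobilised avidin resin. Pulled-down material resolved by SDS-PAGE and western blotted for CYFIP1.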

[8] = tested on: breast or prostate cancer cells; assay: MTS cell proliferation assay; assay type: cell-based; details: 10 µM, over 24 hours

Row | Molecule | WASF3 phosphoactivation [1] | WASF3 protein levels (WASF3) | suppression of WASF3 phosphorylation compared with 17-AAG ([2]; MDA-MB-231 cells) | WASF3 phosphorylation levels [2] | migration potential / cell motility [3] | KISS1 levels (KISS1) | intracellular levels of WASF3 or CYFIP1 (CYFIP1 [4]) | reduction of invasion potential [5] | dose dependence of suppression of cell invasion [5] | CYFIP1 in the WASF3 immunocomplex (WASF3-CYFIP1 complex) | Rac2 in the WASF3 IP [6] | concentration dependence of CYFIP1 pull down (CYFIP1 [7]) | cell proliferation [8]
1 | C=CCNC1=C2C[C@@H](C)C[C@H](OC)[C@H](O)[C@@H](C)/C=C(\C)[C@H](OC(N)=O)[C@@H](OC)/C=C\C=C(/C)C(=O)NC(=CC1=O)C2=O [17-AAG] | reduced WASF3 phosphoactivation | – | – | – | – | – | – | – | – | – | – | – | –
2 | LEK*TNS*LAKIIRQL (sidechain bridge or staple) [WAHM1] | – | without a reduction in WASF3 protein levels | more efficient than the 17-AAG HSP90 inhibitor | dramatic decrease in WASF3 phosphorylation levels | significant reduction in cell motility | increased KISS1 levels | did not affect intracellular levels of either WASF3 or CYFIP1 | 50–75% | dose-dependent effect | not present in the immunocomplex | could not be detected | concentration-dependent | no significant difference in cell proliferation
3 | SRA*LLI*TKIQNELK (sidechain bridge or staple) [SCR1] | – | – | – | – | – | – | – | – | – | – | present | – | –
4 | LEKKTN*TLA*IIRQL (sidechain bridge or staple) [WAHM2] | – | without a reduction in WASF3 protein levels | – | dramatic decrease in WASF3 phosphorylation levels | significant reduction in cell motility | increased KISS1 levels | did not affect intracellular levels of either WASF3 or CYFIP1 | 50–75% | dose-dependent effect | not present in the immunocomplex | – | concentration-dependent | no significant difference in cell proliferation
